Converted amounts (≈) assume the structure as drawn.
Tests used:
[1] = system: Hepacivirus hominis; assay: Inhibition of HCV NS3 protease at 10 ug/ml
How it was run: (§1)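 Competitive displacement binding assay against HCV NS3-4A protease using the fluorogenic peptide substrate Ac-Asp-Glu-Asp(EDANS)-Glu-Glu-Abu-ψ. Fluorescence intensity was read, and percent inhibition was calculated from it.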

[2] = system: Hepacivirus hominis; assay: Inhibition of HCV NS3 protease at 100 ug/ml; how it was run: as §1
[3] = Inhibition of HCV NS3 protease; set-up: species or system Hepacivirus hominis; how it was run: as §1
[4] = system: Hepacivirus hominis; assay: Inhibition of HCV NS3 protease at 50 ug/ml; how it was run: as §1

Structure (SMILES)	inhibition [1]	inhibition [2]	IC50 [3]	inhibition [4]
O=C(CCC(=O)N[C@@H](Cc1ccc(O)cc1)C(=O)O)CC(c1ccc(C(F)(F)F)cc1)c1c[nH]c2ccc(Br)cc12 (stereo partly specified)	19.1%	82.9%	39.2 µg/mL (≈ 62.1 µM)	54%
COc1ccc2[nH]cc(C(CC(=O)CCC(=O)N[C@@H](Cc3c[nH]c4ccccc34)C(=O)O)c3ccc(C(F)(F)F)cc3)c2c1 (mixture of isomers)		76.9%	47.9 µg/mL	51.2%
COc1ccc2[nH]cc(C(CC(=O)CCC(=O)N[C@@H](Cc3ccc(O)cc3)C(=O)O)c3ccc(C(F)(F)F)cc3)c2c1 (mixture of isomers)	35.2%	84.3%	39 µg/mL	57.1%
COc1ccc(C(CC(=O)CCC(=O)N[C@@H](Cc2c[nH]c3ccccc23)C(=O)O)c2c[nH]c3ccc(Br)cc23)cc1 (mixture of isomers)		72.6%	44.1 µg/mL	54.8%
COc1ccc2[nH]cc(C(CC(=O)CCC(=O)N[C@@H](Cc3c[nH]cn3)C(=O)O)c3ccc(C(F)(F)F)cc3)c2c1 (mixture of isomers)	23.5%	77.6%	30.5 µg/mL	62.5%
COc1ccc(C(CC(=O)CCC(=O)N[C@@H](Cc2ccc(O)cc2)C(=O)O)c2c[nH]c3ccc(Br)cc23)cc1 (mixture of isomers)		68.7%	63.3 µg/mL	41.5%

Next, values leading:

inhibition [1]	inhibition [2]	IC50 [3]	inhibition [4]	Structure (SMILES)
		36.5 µg/mL (≈ 69 µM)		COc1ccc([C@@H](CC(=O)CCC(=O)N[C@@H](Cc2ccccc2)C(=O)O)c2c[nH]c3ccc(OC)cc23)cc1
	67.4%	44.8 µg/mL	54.4%	COc1ccc(C(CC(=O)CCC(=O)N[C@@H](Cc2c[nH]c3ccccc23)C(=O)O)c2c[nH]c3ccc(OC)cc23)cc1 (mixture of isomers)
29.6%	78.8%	27.2 µg/mL	69.9%	COc1ccc(C(CC(=O)CCC(=O)N[C@@H](Cc2ccc(O)cc2)C(=O)O)c2c[nH]c3ccc(OC)cc23)cc1 (mixture of isomers)
43.7%	85.7%	15 µg/mL	84.4%	COc1ccc(C(CC(=O)CCC(=O)N[C@@H](Cc2ccccc2)C(=O)O)c2c[nH]c3ccc(OC)cc23)cc1 (mixture of isomers)
48.5%	84.9%	13 µg/mL	67.2%	COc1ccc2[nH]cc(C(CC(=O)CCC(=O)N[C@@H](Cc3ccccc3)C(=O)O)c3ccc(C(F)(F)F)cc3)c2c1 (mixture of isomers)
22.4%	75.7%	31 µg/mL	59.2%	COc1ccc(C(CC(=O)CCC(=O)N[C@@H](Cc2c[nH]cn2)C(=O)O)c2c[nH]c3ccc(OC)cc23)cc1 (mixture of isomers)

Source: ChEMBL document CHEMBL1140068, “Computer based design, synthesis and biological evaluation of novel indole derivatives as HCV NS3-4A serine protease inhibitors” (Bioorg Med Chem, 2008)
